Reference: publication PMC9065685 (Bioorganic Chemistry, 2022)
Converted amounts (≈) assume the structure as drawn. “And” between values parts separate entries of the source, which are not always exact repeats. Equal entries are not always repeated.

Experiments:
[1] = system: tested strains (pathogenic bacteria); experiment: MIC and MBC by micro-broth dilution, over the tested strains; assay type: cell-based; conditions: for MBC: read-out: MBC values against the tested organisms; for MIC: read-out: MIC values against the tested strains
Procedure, shortened: (§1)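 Broth microdilution in Mueller-Hinton broth, using a two-fold test compound series over 0.125 to 128 µg/mL. Wells received 5 µL of inoculum at 10⁴–10⁵ CFU/mL, diluted from a 0.5 McFarland suspension. Each plate had growth (no compound) and sterility controls. After 24 h at 37 °C, 0.5% (w/v) triphenyl tetrazolium chloride was added for a further 24 h at 37 °C. Red colour indicated growth, and MIC/MBC were read visually.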

[2] = system: Escherichia coli; experiment: Disc diffusion antibacterial susceptibility test; assay type: cell-based; conditions: mean ± SD, triplicate, NI = No inhibition
Procedure, shortened: (§2)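 Bacteria came from a university microbiology laboratory stock. Colonies were suspended in sterile 0.85% saline and matched to McFarland 0.5, then swabbed evenly onto Mueller-Hinton agar. 6 mm filter-paper discs carrying test compound were laid on the agar. Plates were incubated 18 h at 37 °C and inhibition zone diameters measured in mm. Three repeats, reported as mean ± SD.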

[3] = system: Aspergillus flavus; experiment: Mycelial growth inhibition; assay type: cell-based; conditions: 5 days incubation, mean ± SD, triplicate, NI = No inhibition
[4] = system: B. subtilis; experiment: MIC and MBC by micro-broth dilution; assay type: cell-based; conditions: Bacillus subtilis
Procedure, shortened: as §1

[5] = system: brine shrimps nauplii; experiment: Brine shrimp lethality assay; assay type: in vivo; conditions: brine shrimp lethality bioassay, 24 h and 48 h
Procedure, shortened: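 Test compound was dissolved in DMSO and made up to 5 ml with NaCl solution at four concentrations. Ten nauplii per vial, each concentration run three times; control vial held 10 nauplii in 5 ml seawater. Vials stood at room temperature for 24 h and 48 h. Survivors were counted under a magnifying glass, and average % mortality was calculated per concentration.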

[6] = system: Pseudomonas aeruginosa; experiment: Disc diffusion antibacterial susceptibility test; assay type: cell-based; conditions: mean ± SD, triplicate, NI = No inhibition
Procedure, shortened: as §2

[7] = system: Aspergillus niger; experiment: Mycelial growth inhibition; assay type: cell-based; conditions: 5 days incubation, mean ± SD, triplicate, NI = No inhibition
[8] = system: Salmonella typhi; experiment: Disc diffusion antibacterial susceptibility test; assay type: cell-based; conditions: mean ± SD, triplicate, NI = No inhibition
Procedure, shortened: as §2

[9] = system: Bacillus subtilis; experiment: Disc diffusion antibacterial susceptibility test; assay type: cell-based; conditions: 18 h at 37 °C, mean ± SD, triplicate, NI = No inhibition
Procedure, shortened: as §2

## CCCCCCCCCCCC(=O)OC[C@H]1O[C@@H](n2cc(C)c(=O)[nH]c2=O)C[C@@H]1O [analog 2, 5́-O-(Lauroyl)thymidine]
[1]
  MBC: 8 to 16 µg/mL (≈ 18.8 to 37.7 µM)
  MIC: 0.125 to 8 µg/mL (≈ 0.294 to 18.8 µM)
[2]
  Diameter of inhibition zone, E. coli (-ve): *13.00 ± 0.1 mm
[3]
  % inhibition of fungal mycelial growth in mm (20 μg/μL), Aspergillus. flavus: *82.76 ± 1.0%
[4]
  MIC: 0.125 µg/mL (≈ 0.294 µM)
[5]
  % death of brine shrimp (level of toxicity): 36.25%
[6]
  Diameter of inhibition zone, P. aeruginosa (-ve): *12.75 ± 0.1 mm
[7]
  % inhibition of fungal mycelial growth in mm (20 μg/μL), Aspergillus niger: *60.16 ± 1.2%
[8]
  Diameter of inhibition zone, S. typhi (-ve): *14.50 ± 0.3 mm

## CC[C@H]1OC(=O)[C@H](C)[C@@H](O[C@H]2C[C@@](C)(OC)[C@@H](O)[C@H](C)O2)[C@H](C)[C@@H](O[C@@H]2O[C@H](C)C[C@H](N(C)C)[C@H]2O)[C@](C)(O)C[C@@H](C)CN(C)[C@H](C)[C@@H](O)[C@]1(C)O [Azithromycin, reference compound]
[2]
  Diameter of inhibition zone, E. coli (-ve): **17.25 ± 0.1 mm
[6]
  Diameter of inhibition zone, P. aeruginosa (-ve): **18.5 ± 0.3 mm
[9]
  Diameter of inhibition zone, B. subtilis (+ve): 18.5 ± 0.3 mm
[8]
  Diameter of inhibition zone, S. typhi (-ve): **18 ± 0.2 mm

## CCCCCCCCCCCC(=O)OC[C@H]1O[C@@H](n2cc(C)c(=O)[nH]c2=O)C[C@@H]1OC(=O)c1ccc(Br)cc1 [analog 6, 3́-O-(4-Bromobenzoyl)-5́-O-(lauroyl)thymidine]
[5]
  % death of brine shrimp (level of toxicity): 38.75%
[8]
  Diameter of inhibition zone, S. typhi (-ve): 9.5 ± 0.1 mm

## CCCCCCCCCCCCCCCC(=O)O[C@H]1C[C@H](n2cc(C)c(=O)[nH]c2=O)O[C@@H]1COC(=O)CCCCCCCCCCC [analog 5, 5′-O-Lauroyl-3′-O-(palmitoyl)thymidine]
[2]
  Diameter of inhibition zone, E. coli (-ve): 9.00 ± 0.2 mm
[3]
  % inhibition of fungal mycelial growth in mm (20 μg/μL), Aspergillus. flavus: *81.55 ± 1.0%
[6]
  Diameter of inhibition zone, P. aeruginosa (-ve): 8.50 ± 0.2 mm
[9]
  Diameter of inhibition zone, B. subtilis (+ve): 14.50 mm and 14.5 ± 0.1 mm
[7]
  % inhibition of fungal mycelial growth in mm (20 μg/μL), Aspergillus niger: 57.62 ± 1.1%
[8]
  Diameter of inhibition zone, S. typhi (-ve): *15.25 ± 0.2 mm

## C[C@@H]1[C@H](O)[C@@H](C)/C=C/C=C/CC/C=C/C=C/C=C/C=C/C(O[C@H]2O[C@H](C)[C@@H](O)[C@H](N)[C@@H]2O)CC2O[C@](O)(CC(O)C(O)CCC(O)CC(O)CC(O)CC(=O)O[C@H]1C)CC(O)C2C(=O)O (some centres unmarked) [Nystatin, reference compound]
[3]
  % inhibition of fungal mycelial growth in mm (20 μg/μL), Aspergillus. flavus: **64.1 ± 1.0%
[7]
  % inhibition of fungal mycelial growth in mm (20 μg/μL), Aspergillus niger: **65.4 ± 1.0%

## CCCCCCCCCCCC(=O)OC[C@H]1O[C@@H](n2cc(C)c(=O)[nH]c2=O)C[C@@H]1OC(=O)c1ccc(C(C)(C)C)cc1 [analog 3, 3́-O-(4-t-Butylbenzoyl)-5́-O-(lauroyl)thymidine]
[1]
  MBC: 8 to 16 µg/mL (≈ 13.7 to 27.4 µM)
  MIC: 0.125 to 8 µg/mL (≈ 0.214 to 13.7 µM)
[3]
  % inhibition of fungal mycelial growth in mm (20 μg/μL), Aspergillus. flavus: *72.95 ± 1.0%
[6]
  Diameter of inhibition zone, P. aeruginosa (-ve): *11.75 ± 0.4 mm
[9]
  Diameter of inhibition zone, B. subtilis (+ve): 13.25 mm and 13.25 ± 0.2 mm
[7]
  % inhibition of fungal mycelial growth in mm (20 μg/μL), Aspergillus niger: *65.25 ± 1.1%
[8]
  Diameter of inhibition zone, S. typhi (-ve): 9.75 ± 0.2 mm

## CCCCCCCCCCCCCC(=O)O[C@H]1C[C@H](n2cc(C)c(=O)[nH]c2=O)O[C@@H]1COC(=O)CCCCCCCCCCC [analog 4, 5́-O-Lauroyl-3́-O-(myristoyl)thymidine]
[2]
  Diameter of inhibition zone, E. coli (-ve): *12.5 ± 0.2 mm
[9]
  Diameter of inhibition zone, B. subtilis (+ve): 12.75 mm and 12.75 ± 0.1 mm
